The record followed here is the array DNA melting data of Ke et al. (doi:10.1101/2024.01.08.574731).

Data set [1] in a line: folding enthalpy; higher = less favourable; fluorescence melt of hairpins on a sequencing array, two-state fit. The settings on record: sodium 0.088 M. Summed up: (§1)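 Library hairpins on a sequenced MiSeq flow cell carried annealed Cy3 and quencher oligos, and their Cy3 fluorescence was imaged in 50 mM Na-HEPES pH 8.0 with 25 mM NaCl, in 2.5 °C steps up to 60 °C. Signals were normalised to Cy3 before quenching and to control constructs. Melting temperature and folding enthalpy were obtained from bootstrapped two-state fits, combined by inverse-variance weighting across four replicates, and the fitted temperatures were then raised by 9.35 °C to match UV melts.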

The nature of data set [2]: melting temperature; fluorescence melt of hairpins on a sequencing array, two-state fit, raised by 9.35 °C to match UV melts. Particulars: sodium 0.088 M. Summed up: as §1

On to GATCAAGGTTTTGATC ((((((....)))))), for which the folding enthalpy in data set [1] is -29.7 kcal/mol. Further, the Tm in data set [2] was 45.1 °C.
For the sequence GATCAAGTAGTTGATC ((((((....)))))), the folding enthalpy in data set [1] is -31.6 kcal/mol. Also, the Tm in data set [2] stood at 46.7 °C.
For GATCAAGTCGTTGATC ((((((....)))))), in that order: -39.2 kcal/mol and 48 °C.
In the same order, the values of GATCAAGTGATTGATC ((((((....)))))) are -32.2 kcal/mol and 47.3 °C.
As to GATCAAGTGCTTGATC ((((((....)))))), the folding enthalpy in data set [1] was -41.2 kcal/mol. The Tm in data set [2] is 47.2 °C.
In the case of GATCAAGTTGTTGATC ((((((....)))))), the folding enthalpy in data set [1] is -36.6 kcal/mol. Also, the Tm in data set [2] is 45.1 °C.
Turning to GATCAATAATTGATC ((((((...)))))), in data set [1], the folding enthalpy is -23.8 kcal/mol. In data set [2], the Tm amounted to 40.3 °C.
With GATCAATACCTTGATC ((((((....)))))), the folding enthalpy in data set [1] is -34 kcal/mol. In data set [2], the Tm turned out to be 46.5 °C.
For the sequence GATCAATACTTGATC ((((((...)))))), the folding enthalpy in data set [1] was -30.4 kcal/mol. In addition, in data set [2], the Tm came out at 42 °C.
In the same order, the values of GATCAATAGTTTGATC ((((((....)))))) are -30.6 kcal/mol and 42.7 °C.
On to GATCAATATCTTGATC ((((((....)))))), for which, in data set [1], the folding enthalpy is -30.6 kcal/mol. Besides, the Tm in data set [2] is 42.6 °C.
GATCAATCACTTGATC ((((((....)))))): in data set [1], the folding enthalpy was -29.9 kcal/mol. Moreover, the Tm in data set [2] was determined as 43.2 °C.
Turning to GATCAATCCATTGATC ((((((....)))))), in data set [1], the folding enthalpy is -42.6 kcal/mol. Also, in data set [2], the Tm stood at 49.7 °C.
Regarding GATCAATCGGTTGATC ((((((....)))))), in data set [1], the folding enthalpy was -42 kcal/mol. Moreover, in data set [2], the Tm came to 44.4 °C.
In the same order, the values of GATCAATCTCTTGATC ((((((....)))))) are -30.1 kcal/mol and 43.2 °C.
For GATCAATGCATTGATC ((((((....)))))), in that order: -65.6 kcal/mol and 52.3 °C.
Regarding GATCAATTACTTGATC ((((((....)))))), the folding enthalpy in data set [1] is -31.4 kcal/mol. Also, the Tm in data set [2] was found to be 44 °C.
In the case of GATCAATTATTGATC ((((((...)))))), the folding enthalpy in data set [1] was -29.3 kcal/mol. In addition, in data set [2], the Tm was 43.8 °C.
Consider GATCAATTCTTTGATC ((((((....)))))), for which, in data set [1], the folding enthalpy is -35.9 kcal/mol. In addition, the Tm in data set [2] came to 47.8 °C.
For GATCAATTTTTTGATC ((((((....)))))), in that order: -35.1 kcal/mol and 47.3 °C.
In the same order, the values of GATCACAAACGTGATC ((((((....)))))) are -33.2 kcal/mol and 55.6 °C.
In the same order, the values of GATCACAAAGGTGATC ((((((....)))))) are -32.8 kcal/mol and 53.6 °C.
Turning to GATCACAAATGTGATC ((((((....)))))), the folding enthalpy in data set [1] is -33.4 kcal/mol. In data set [2], the Tm was determined as 55.5 °C.
In the same order, the values of GATCACAACGTGATC ((((((...)))))) are -34.4 kcal/mol and 61.3 °C.
For GATCACAAGCGTGATC ((((((....)))))), in that order: -37.6 kcal/mol and 56.6 °C.
GATCACAATAGTGATC ((((((....)))))): the folding enthalpy in data set [1] is -38.3 kcal/mol. The Tm in data set [2] worked out at 60.8 °C.
For GATCACAATGGTGATC ((((((....)))))), in that order: -35.1 kcal/mol and 55.3 °C.
For GATCACACAGTGATC ((((((...)))))), in that order: -38.1 kcal/mol and 58.8 °C.
In the same order, the values of GATCACACCAGTGATC ((((((....)))))) are -38.6 kcal/mol and 59 °C.
In the case of GATCACACCGGTGATC ((((((....)))))), the folding enthalpy in data set [1] was -39.3 kcal/mol. The Tm in data set [2] was determined as 57.3 °C.
For GATCACACGAGTGATC ((((((....)))))), the folding enthalpy in data set [1] is -43.6 kcal/mol. Besides, in data set [2], the Tm was 56.4 °C.
Regarding GATCACACGCGTGATC ((((((....)))))), the folding enthalpy in data set [1] was -38.6 kcal/mol. In addition, the Tm in data set [2] turned out to be 58.5 °C.
As for GATCACACGGGTGATC ((((((....)))))), in data set [1], the folding enthalpy is -35.5 kcal/mol. Further, in data set [2], the Tm is 57.1 °C.
With GATCACACTCGTGATC ((((((....)))))), the folding enthalpy in data set [1] was -40.6 kcal/mol. Also, the Tm in data set [2] turned out to be 57.4 °C.
For GATCACAGCAGTGATC ((((((....)))))), in that order: -40.3 kcal/mol and 59.5 °C.
Consider GATCACAGCTGTGATC ((((((....)))))), for which, in data set [1], the folding enthalpy was -41.9 kcal/mol. Besides, the Tm in data set [2] turned out to be 59 °C.
As for GATCACATAAGTGATC ((((((....)))))), the folding enthalpy in data set [1] is -39.3 kcal/mol. In data set [2], the Tm was 58.9 °C.
In the same order, the values of GATCACATGGGTGATC ((((((....)))))) are -45.1 kcal/mol and 56.4 °C.
